Screening results (PubChem)
Only some compounds are listed: those with a hit (about 1.1% of all), similar ones and a draw of the others.
Diaph inh CS: diaphorase inhibition or chemical oxidation counter-screen; diaphorase resazurin-to-resorufin fluorescence, NADH, 16 min; bacterial (C. kluyveri) enzyme, not human; inhibition, % at 20 µM; 0.69% of 190,000 active; AID 1217;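 active = primary screen inhibition at 20 µM above a set limit, cut at about 50% in these data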
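System: Bacterial diaphorase enzyme (C. kluyveri) | Incubation: 16-min room-temperature incubation before reading | Benchmarks: No-NADH positive control and DMSO neutral control | Measured by: Resorufin fluorescence 544/590 nm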
Diaphorase act: counter-screen for diaphorase-based assays: diaphorase activators and chemical reducers. 0.005% of 190,000 active. activation factor at 20 µM. Diaphorase/resazurin coupled assay, resorufin fluorescence, 16 min; hits give high values; 1 = vehicle wells, 0 = NADH-free wells;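 active = diaphorase activity raised at least twofold by the compound at 20 µM; inactive = activation factor below 2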
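test system = bacterial diaphorase enzyme (C. kluyveri) | quantity = enzyme 0.07 U/mL final | reagent = NADH substrate 0.114 mM plus resazurin dye 0.1 mM, final | incubation = 16 min enzyme reaction, ambient temperature | buffer or medium = HEPES pH 7.4 buffer with MgCl2 and Tween 20 | signal = fluorescence of resorufin, 544 nm excitation, 590 nm emission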
G6PDH CS: counter-screen for G6PDH assay hits: L. mesenteroides G6PDH inhibition; Purified L. mesenteroides G6PDH, diaphorase/resazurin coupled fluorescence, 45 min; inhibition, % at 5 µM; 0.12% of 200,000 active; in the data active = inhibition above about 50%
PMI act satM6P: PMI (human) activation, high substrate; P34949; coupled PMI enzyme assay, resazurin fluorescence, 20 min; hits give high values; 1 = untreated enzyme, 0 = substrate-free blank; activation factor at 20 µM; 0.34% of 190,000 active;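 active = activation factor of 2 or more at 20 µM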
Target sequence (P34949 whole entry, looked up): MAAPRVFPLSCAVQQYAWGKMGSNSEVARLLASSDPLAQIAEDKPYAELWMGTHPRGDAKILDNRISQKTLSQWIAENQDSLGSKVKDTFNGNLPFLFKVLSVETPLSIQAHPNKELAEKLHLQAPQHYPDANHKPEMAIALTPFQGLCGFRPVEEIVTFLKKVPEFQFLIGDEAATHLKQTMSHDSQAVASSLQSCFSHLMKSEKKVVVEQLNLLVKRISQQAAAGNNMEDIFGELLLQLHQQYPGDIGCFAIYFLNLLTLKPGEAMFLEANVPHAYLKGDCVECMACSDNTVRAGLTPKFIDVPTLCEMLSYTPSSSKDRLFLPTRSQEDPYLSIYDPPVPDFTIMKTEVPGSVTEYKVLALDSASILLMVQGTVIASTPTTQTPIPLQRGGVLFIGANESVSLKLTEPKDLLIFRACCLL
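Test system: human phosphomannose isomerase with PGI, G6PDH, diaphorase coupling enzymes; Amount: PMI at 15 ng/mL final; Reagent: Mannose-6-phosphate 1.0 mM (near-saturating) plus 0.22 mM NADP+; Timing: 20 min, room temperature; Technique: resorufin fluorescence at Ex 544/Em 590 nm; Dosing: 20 µM single dose.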
PMI act: activators of human phosphomannose isomerase; P34949; purified human PMI, coupled resazurin fluorescence, 20 min; hits give high values; 1 = vehicle control, 0 substrate-free wells; activation factor at 20 µM; 0.005% of 190,000 active; AID 1214;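 active = activation factor of 2 or more at 20 µM, relative to plate controls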
Each line names hits and unclear results; the compound was inactive in the other large screens.

Cc1ccc2c(c1)CC1(CN2C)C(=O)NC(=O)N(CCC2=CCCCC2)C1=O (stereo not drawn)	PMI act satM6P 2.1
CN1C(=O)N(C)C(=O)C2(Cc3c(ccc4ccccc34)N(C)C2)C1=O	Diaph inh CS 66.8
O=C(N/N=C\C1C(=O)NC(=S)N(c2ccccc2)C1=O)c1ccc(O)cc1 (stereo not drawn)	Diaph inh CS 65.2
Cc1cc(C)c(C(=O)CN2CCOCC2)c(C)c1	PMI act satM6P 2.1
Cc1ccccc1NP(=O)(Oc1ccccc1F)Oc1ccccc1F	none
Cc1cccc(N2C(=O)NC(=O)C3(Cc4cc(C)ccc4N(C)C3)C2=O)c1 (stereo not drawn)	none
CCC(C)N1C(=O)NC(=O)C2(Cc3cc(C)ccc3N(C)C2)C1=O (stereo not drawn)	none
CCCCCn1c(NC(=O)c2ccco2)c(C(=O)OCC)c2nc3ccccc3nc21	Diaph inh CS 68.3
CN(C)c1cccc2c(C#N)ccc(N(C)C)c12	Diaph inh CS 72.1
COc1ccc(C(=O)CC2(CC(=O)c3ccc(OC)cc3)C(=O)N(C)C(=O)N(C)C2=O)cc1	none
Cc1ccc2c(c1)CC1(CN2C)C(=O)NC(=O)N(C(C)C)C1=O (stereo not drawn)	PMI act satM6P 2.1
CCn1nc(-c2ccccc2)nc2c(=O)n(C)c(=O)nc1-2	G6PDH CS 59.4
CC(=O)c1ccc2c(c1)C1C(Cl)C(Sc3ccccc3[N+](=O)[O-])CC1C(c1ccccc1)N2 (stereo not drawn)	none
CC1CCCCN1Cc1ccc(Cl)nc1 (stereo not drawn)	none
O=C(C1CC(=O)N(C2CCCCCCC2)C1)N1CCC2(CC1)OCCO2 (stereo not drawn)	none
O=C(CN1CCOCC1)c1ccc2cc[nH]c2c1	none
O=P(C(c1c[nH]c2ccccc12)N1CCOCC1)(N1CCOCC1)N1CCOCC1 (stereo not drawn)	none
CCCCC1C(=O)NC(=S)NC1=O	PMI act satM6P 2
CC(C)n1cc(C(=O)N(CC(=O)NC(C)(C)C)Cc2ccccc2)cn1	none
